Active and inactive are the calls of the source. The calls are words filed in the database; no cut-off is given here.
Assays:
[1] = species: Rattus norvegicus; assay: Ability to inhibit the release of extravasated dye in the rat peritoneal fluids by 50%; type: functional, organism-based
Outline: (§1)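 Rats sensitized ip with 2 mL of 1:5 rat antiserum in isotonic saline. 2 h later, 0.3 mL 5% Pontamine Sky Blue given iv, then after 30 s ip challenge with 5 mL Tyrode (heparin 50 μg/mL, ovalbumin 0.4 mg/mL). Compound ip in 1 mL saline 30 s before antigen; dose expressed as concentration in the 6 mL injected. Peritoneal fluid collected 5 min post-challenge.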

[2] = species: Rattus norvegicus; assay: Ability to inhibit the release of histamine in the rat peritoneal fluids by 50%; type: functional, organism-based; outline: as §1
[3] = biological target: Histamine H1 receptor (Cavia porcellus, UniProt P31389); assay: H1-antihistamine activity on guinea pig ileum; type: functional, tissue-based; details: read-out: pA2 (converted)
Outline: (§2)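 Isolated guinea pig ileum under about 1 g tension, isotonic recording, histamine contractions. Method a: histamine curves repeated at rising antagonist levels in Tyrode; pA2 from a Schild plot of log(CR−1). Methods b/c: antagonist given 10 min (b) or 30 s (c) before double the ~50%-response histamine dose.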

[4] = biological target: Histamine H1 receptor (Cavia porcellus) (UniProt P31389); assay: H1-antihistamine activity on guinea pig ileum; Inactive; type: functional, tissue-based; outline: as §2
Sequence of Histamine H1 receptor (Cavia porcellus) (P31389 whole entry): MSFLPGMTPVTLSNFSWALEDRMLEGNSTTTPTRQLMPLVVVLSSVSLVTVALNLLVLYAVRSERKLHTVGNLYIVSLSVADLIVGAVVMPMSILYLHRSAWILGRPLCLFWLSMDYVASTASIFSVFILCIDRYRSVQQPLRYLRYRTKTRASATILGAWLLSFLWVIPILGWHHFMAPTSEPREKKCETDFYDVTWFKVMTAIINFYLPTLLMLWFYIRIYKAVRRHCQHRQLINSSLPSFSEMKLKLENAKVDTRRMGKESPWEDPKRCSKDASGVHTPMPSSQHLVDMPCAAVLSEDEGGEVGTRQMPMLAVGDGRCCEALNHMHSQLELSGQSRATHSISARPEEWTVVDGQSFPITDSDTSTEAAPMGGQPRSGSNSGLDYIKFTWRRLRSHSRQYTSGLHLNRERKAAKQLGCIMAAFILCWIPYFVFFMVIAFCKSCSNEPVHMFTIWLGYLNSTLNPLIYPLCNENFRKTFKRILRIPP

Sequence of Histamine H1 receptor (P31389 whole entry): as above

In the case of `COc1ccc(CN(CCN(C)C)c2ccccn2)cc1` [PYRILAMINE], the IC50 [1] is reported as 29 µM and the IC50 [2] is reported as > 200 µM.
`O=c1oc2cc(OCCCN3CCN(Cc4ccc(Cl)cc4)CC3)ccc2c(O)c1[N+](=O)[O-]` gave a Kb [3] of 0.001 µM, an IC50 [1] of 5.8 µM and an IC50 [2] of 1.9 µM.
`O=c1oc2cc(OCC(O)CN3CCN(Cc4ccc(Cl)cc4)CC3)ccc2c(O)c1[N+](=O)[O-]` (stereo not drawn) was tested, and the IC50 [1] was 20 µM and the IC50 [2] was < 2 µM.
With `CCCc1c(OCC(O)CN2CCN(Cc3ccc(Cl)cc3)CC2)ccc2c(O)c([N+](=O)[O-])c(=O)oc12` (stereo not drawn) the IC50 [1] was 16 µM and the IC50 [2] was 2.6 µM.
In the case of `CN1CCN(CCCOc2ccc3c(O)c([N+](=O)[O-])c(=O)oc3c2)CC1`, the Kb [3] is reported as 100 µM, the IC50 [1] is reported as 13 µM and the IC50 [2] is reported as < 2 µM.
Molecule `O=c1oc2cc(OCCN3CCN(Cc4ccc(Cl)cc4)CC3)ccc2c(O)c1[N+](=O)[O-]` has a Kb [3] of 0.158 µM and an IC50 [1] of 100 µM.
`CN1CCC(=C2c3ccccc3CC(=O)c3sccc32)CC1` [KETOTIFEN] was tested, and the IC50 [1] was 9.1 µM and the IC50 [2] was > 200 µM.
With `O=c1oc2cc(CN3CCN(Cc4ccc(Cl)cc4)CC3)ccc2c(O)c1[N+](=O)[O-]` the IC50 [1] was 83 µM and the IC50 [2] was 14 µM.
With `O=C(O)c1cc(=O)c2c(OCC(O)COc3cccc4oc(C(=O)O)cc(=O)c34)cccc2o1` [CROMOLYN SODIUM] the pA2 [4] was “inactive”, the IC50 [1] was 5.8 µM and the IC50 [2] was 0.74 µM.
In the case of `O=c1oc2cc(OCCCN3CCN(Cc4ccccc4)CC3)ccc2c(O)c1[N+](=O)[O-]`, the IC50 [1] is reported as > 200 µM and the IC50 [2] is reported as 28 µM.

Reference: ChEMBL document CHEMBL1122518, “N-benzylpiperazino derivatives of 3-nitro-4-hydroxycoumarin with H1 antihistamine and mast cell stabilizing properties” (J Med Chem, 1984)
